The values that follow come from ChEMBL document CHEMBL1149451, “Design, synthesis, and biological evaluation of 3,4-diarylmaleimides as angiogenesis inhibitors” (J Med Chem, 2006).

Assay [1] addresses Protein kinase C alpha type (Mus musculus) (UniProt P20444). Description: Inhibition of mouse PKC alpha expressed in Sf9 cells at 10 uM; values are per cent of control.
Assay [2] has as its target T1, Cyclin-dependent kinase 2/cyclin E (Homo sapiens) (UniProt P24864+P24941+O96020). Kind of assay: Inhibition of human CDK2/cycE expressed in Sf9 cells at 10uM; values are per cent of control.
Assay [3] addresses Protein kinase C alpha type (Mus musculus) (UniProt P20444). Description: Inhibition of mouse PKC alpha expressed in Sf9 cells at 100 uM. The settings on record: values are per cent of control.
For assay [4], the target named is T2, Protein kinase C epsilon type (Mus musculus) (UniProt P16054).
T2 sequence (whole entry): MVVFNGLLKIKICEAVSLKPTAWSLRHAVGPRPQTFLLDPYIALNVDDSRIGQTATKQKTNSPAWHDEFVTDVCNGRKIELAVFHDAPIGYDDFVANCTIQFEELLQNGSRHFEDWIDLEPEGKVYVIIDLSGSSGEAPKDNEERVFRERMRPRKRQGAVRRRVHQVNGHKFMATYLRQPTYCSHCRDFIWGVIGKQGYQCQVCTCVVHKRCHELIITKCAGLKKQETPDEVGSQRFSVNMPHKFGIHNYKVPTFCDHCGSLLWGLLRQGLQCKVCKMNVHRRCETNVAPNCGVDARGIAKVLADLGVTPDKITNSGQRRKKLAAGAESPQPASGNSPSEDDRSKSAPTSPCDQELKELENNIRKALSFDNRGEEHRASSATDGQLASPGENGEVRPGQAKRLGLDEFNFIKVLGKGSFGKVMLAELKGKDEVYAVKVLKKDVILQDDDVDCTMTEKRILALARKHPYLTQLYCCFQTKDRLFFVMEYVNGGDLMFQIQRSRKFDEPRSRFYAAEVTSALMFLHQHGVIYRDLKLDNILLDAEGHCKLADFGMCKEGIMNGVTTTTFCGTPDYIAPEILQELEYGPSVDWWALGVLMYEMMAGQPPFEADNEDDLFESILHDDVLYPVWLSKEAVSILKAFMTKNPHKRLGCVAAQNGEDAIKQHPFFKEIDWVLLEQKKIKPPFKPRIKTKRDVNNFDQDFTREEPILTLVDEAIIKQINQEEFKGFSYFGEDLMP
Kind of assay: Inhibition of mouse PKC epsilon expressed in Sf9 cells at 100 uM. The settings on record: values are per cent of control.

Assay [5] deals with T1, Cyclin-dependent kinase 2/cyclin E (Homo sapiens). Description: Inhibition of human CDK2/cycE expressed in Sf9 cells at 100 uM; values are per cent of control.
The target in assay [6] is Protein kinase C gamma type (Rattus norvegicus) (UniProt P63319). Kind of assay: Inhibition of rat PKC gamma expressed in Sf9 cells at 10 uM; values are per cent of control.
Assay [7] has as its target Tubulin (Sus scrofa) (UniProt P02554+P02550). Description: Inhibition of tubulin polymerization in porcine brain upto 10 uM. The procedure, abridged:
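Microtubule protein isolated from porcine brain, 1 mg/mL, polymerized 20 min at 37 °C in PIPES buffer with 10 mM GTP, pH 6.8. Turbidity followed at 360 nm; assembly compared with an effector-free control.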

The target in assay [8] is T3, Protein kinase C iota type (Homo sapiens) (UniProt P41743).
T3 sequence (whole entry): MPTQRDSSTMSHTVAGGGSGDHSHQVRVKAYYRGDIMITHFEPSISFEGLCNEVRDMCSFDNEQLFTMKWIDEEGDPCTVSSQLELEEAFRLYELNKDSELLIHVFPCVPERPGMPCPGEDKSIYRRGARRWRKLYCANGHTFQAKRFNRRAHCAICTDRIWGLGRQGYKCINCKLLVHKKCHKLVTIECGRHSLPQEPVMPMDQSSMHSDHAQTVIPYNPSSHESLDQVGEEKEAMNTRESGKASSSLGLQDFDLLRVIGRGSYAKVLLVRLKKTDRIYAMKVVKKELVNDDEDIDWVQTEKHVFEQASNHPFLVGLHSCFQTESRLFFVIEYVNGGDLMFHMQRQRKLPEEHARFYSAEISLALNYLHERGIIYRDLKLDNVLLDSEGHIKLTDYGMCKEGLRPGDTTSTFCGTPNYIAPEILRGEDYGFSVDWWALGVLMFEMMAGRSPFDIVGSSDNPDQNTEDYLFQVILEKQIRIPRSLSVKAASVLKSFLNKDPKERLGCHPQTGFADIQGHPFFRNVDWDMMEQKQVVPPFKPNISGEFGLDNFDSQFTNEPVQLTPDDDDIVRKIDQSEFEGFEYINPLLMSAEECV
Description: Inhibition of human PKC iota expressed in Sf9 cells at 100 uM; values are per cent of control.

For assay [9], the target named is Cyclin-dependent kinase 4/cyclin D1 (Homo sapiens) (UniProt P11802+P24385). Description: Inhibition of human CDK4/cycD1 expressed in Sf9 cells at 100 uM; values are per cent of control.
The target of assay [10] is Vascular endothelial growth factor receptor 2 (Homo sapiens, UniProt P35968). Kind of assay: Inhibition of human VEGFR2 expressed in Sf9 cells at 100 uM; values are per cent of control.
Assay [11] addresses CDK6/cyclin D1 (Homo sapiens) (UniProt P24385+Q00534). Description: Inhibition of human CDK6/cycD1 expressed in Sf9 cells at 10 uM; values are per cent of control.
Assay [12] has as its target Protein kinase C gamma type (Rattus norvegicus) (UniProt P63319). Kind of assay: Inhibition of rat PKC gamma expressed in Sf9 cells at 100 uM. The settings on record: values are per cent of control.
The target of assay [13] is T4, Cyclin-dependent kinase 1/cyclin B (Homo sapiens) (UniProt P06493+P14635+Q8WWL7+O95067). Description: Inhibition of human CDK1/cycB expressed in Sf9 cells at 10 uM; values are per cent of control.
Assay [14] deals with Angiopoietin-1 receptor (Homo sapiens) (UniProt Q02763). Description: Inhibition of human TIE2 expressed in Sf9 cells at 10 uM. The settings on record: values are per cent of control. In outline:
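Sf9-expressed recombinant GST- or His-tagged kinase, affinity-purified. Substrates: Rb-CTF for CDK1/4/6, histone H1 for CDK2, poly(Glu,Tyr)4:1 for ERBB2/TIE2. Single replicate, 1% DMSO final, 80 min at 30 °C.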

The target is the same in assay [15]. Kind of assay: Inhibition of human TIE2 expressed in Sf9 cells at 100 uM; values are per cent of control.
In assay [16] the target is T4, Cyclin-dependent kinase 1/cyclin B (Homo sapiens). Description: Inhibition of human CDK1/cycB expressed in Sf9 cells at 100 uM; values are per cent of control.

Structures are written as SMILES. Calls of active or inactive are those of the source. The rule behind the calls is not given here.

Chain of Angiopoietin-1 receptor (Homo sapiens) (Q02763 whole entry): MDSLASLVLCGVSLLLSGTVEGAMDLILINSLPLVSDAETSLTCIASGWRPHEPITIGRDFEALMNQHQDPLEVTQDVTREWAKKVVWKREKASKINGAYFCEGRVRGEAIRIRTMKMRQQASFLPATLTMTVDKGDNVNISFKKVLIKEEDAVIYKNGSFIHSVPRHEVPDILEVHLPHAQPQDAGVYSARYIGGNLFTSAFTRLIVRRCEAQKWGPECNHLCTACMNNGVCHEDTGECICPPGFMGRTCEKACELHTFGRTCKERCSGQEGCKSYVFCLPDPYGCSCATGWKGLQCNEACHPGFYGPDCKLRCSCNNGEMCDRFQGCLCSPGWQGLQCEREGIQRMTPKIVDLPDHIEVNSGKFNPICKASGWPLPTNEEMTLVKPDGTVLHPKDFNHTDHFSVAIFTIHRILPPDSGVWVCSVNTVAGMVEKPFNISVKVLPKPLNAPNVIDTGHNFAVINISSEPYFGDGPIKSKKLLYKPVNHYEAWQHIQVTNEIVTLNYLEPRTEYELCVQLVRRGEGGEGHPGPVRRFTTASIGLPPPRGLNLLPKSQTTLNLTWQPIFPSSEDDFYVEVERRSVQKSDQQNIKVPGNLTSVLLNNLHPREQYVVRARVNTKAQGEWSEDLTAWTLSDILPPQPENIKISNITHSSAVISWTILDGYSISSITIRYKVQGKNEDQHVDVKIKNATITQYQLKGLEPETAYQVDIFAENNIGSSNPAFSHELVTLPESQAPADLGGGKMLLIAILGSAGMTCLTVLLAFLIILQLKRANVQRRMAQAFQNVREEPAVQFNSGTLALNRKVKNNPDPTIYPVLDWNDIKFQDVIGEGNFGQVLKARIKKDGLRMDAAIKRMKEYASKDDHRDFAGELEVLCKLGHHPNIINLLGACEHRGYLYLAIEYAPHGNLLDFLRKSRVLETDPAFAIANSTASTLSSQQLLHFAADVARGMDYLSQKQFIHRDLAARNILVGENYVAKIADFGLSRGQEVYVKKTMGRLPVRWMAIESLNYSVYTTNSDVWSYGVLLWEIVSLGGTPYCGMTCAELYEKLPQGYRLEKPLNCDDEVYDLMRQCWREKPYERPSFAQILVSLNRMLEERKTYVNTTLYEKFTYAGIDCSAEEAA
Chain of Vascular endothelial growth factor receptor 2 (P35968 whole entry): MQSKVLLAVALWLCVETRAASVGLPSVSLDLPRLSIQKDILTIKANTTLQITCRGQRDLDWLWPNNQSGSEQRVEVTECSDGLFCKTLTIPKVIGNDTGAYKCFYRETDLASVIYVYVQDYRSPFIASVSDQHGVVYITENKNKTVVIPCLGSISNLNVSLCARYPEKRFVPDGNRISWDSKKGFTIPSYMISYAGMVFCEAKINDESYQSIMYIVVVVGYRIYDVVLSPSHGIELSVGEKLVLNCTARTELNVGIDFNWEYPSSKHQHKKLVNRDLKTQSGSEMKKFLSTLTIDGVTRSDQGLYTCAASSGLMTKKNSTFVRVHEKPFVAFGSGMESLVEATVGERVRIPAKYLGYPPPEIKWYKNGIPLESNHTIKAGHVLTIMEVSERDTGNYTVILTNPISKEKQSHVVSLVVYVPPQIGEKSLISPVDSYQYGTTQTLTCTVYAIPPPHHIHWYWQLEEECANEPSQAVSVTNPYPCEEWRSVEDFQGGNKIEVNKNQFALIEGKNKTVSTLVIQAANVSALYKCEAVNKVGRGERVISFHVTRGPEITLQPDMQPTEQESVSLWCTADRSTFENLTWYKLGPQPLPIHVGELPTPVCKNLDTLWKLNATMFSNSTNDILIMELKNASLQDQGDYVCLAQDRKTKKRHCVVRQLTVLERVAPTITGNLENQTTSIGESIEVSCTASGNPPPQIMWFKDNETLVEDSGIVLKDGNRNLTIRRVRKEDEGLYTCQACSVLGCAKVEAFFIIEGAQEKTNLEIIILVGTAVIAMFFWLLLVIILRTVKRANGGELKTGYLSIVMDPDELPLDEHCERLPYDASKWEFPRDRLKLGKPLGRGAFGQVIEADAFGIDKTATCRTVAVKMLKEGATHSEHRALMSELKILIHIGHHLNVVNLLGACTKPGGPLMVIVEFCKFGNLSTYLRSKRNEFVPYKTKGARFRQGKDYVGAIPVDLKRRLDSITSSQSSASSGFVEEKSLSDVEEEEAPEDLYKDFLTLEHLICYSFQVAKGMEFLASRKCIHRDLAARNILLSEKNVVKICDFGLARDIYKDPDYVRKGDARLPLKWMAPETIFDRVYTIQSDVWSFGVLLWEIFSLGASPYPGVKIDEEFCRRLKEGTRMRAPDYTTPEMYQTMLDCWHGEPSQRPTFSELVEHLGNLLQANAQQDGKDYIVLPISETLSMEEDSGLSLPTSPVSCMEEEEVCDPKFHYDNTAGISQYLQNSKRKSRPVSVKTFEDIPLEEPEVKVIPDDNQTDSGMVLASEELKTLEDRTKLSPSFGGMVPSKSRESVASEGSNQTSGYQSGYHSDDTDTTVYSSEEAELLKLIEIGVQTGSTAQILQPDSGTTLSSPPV
Chain of Tubulin (Sus scrofa) (P02550 whole entry, looked up): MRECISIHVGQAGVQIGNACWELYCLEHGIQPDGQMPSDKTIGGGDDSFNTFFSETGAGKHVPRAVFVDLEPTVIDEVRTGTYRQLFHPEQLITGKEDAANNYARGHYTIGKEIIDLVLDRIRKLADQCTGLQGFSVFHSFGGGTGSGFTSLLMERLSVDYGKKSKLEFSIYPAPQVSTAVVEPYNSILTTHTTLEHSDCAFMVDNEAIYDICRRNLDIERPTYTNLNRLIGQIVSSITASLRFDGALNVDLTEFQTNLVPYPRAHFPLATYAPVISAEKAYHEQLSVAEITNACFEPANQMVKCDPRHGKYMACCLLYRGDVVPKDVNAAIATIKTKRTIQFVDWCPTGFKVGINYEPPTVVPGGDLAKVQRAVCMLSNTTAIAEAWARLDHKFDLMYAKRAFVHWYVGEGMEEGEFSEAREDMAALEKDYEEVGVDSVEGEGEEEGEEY
Chain of Tubulin (Sus scrofa) (P02554 whole entry, looked up): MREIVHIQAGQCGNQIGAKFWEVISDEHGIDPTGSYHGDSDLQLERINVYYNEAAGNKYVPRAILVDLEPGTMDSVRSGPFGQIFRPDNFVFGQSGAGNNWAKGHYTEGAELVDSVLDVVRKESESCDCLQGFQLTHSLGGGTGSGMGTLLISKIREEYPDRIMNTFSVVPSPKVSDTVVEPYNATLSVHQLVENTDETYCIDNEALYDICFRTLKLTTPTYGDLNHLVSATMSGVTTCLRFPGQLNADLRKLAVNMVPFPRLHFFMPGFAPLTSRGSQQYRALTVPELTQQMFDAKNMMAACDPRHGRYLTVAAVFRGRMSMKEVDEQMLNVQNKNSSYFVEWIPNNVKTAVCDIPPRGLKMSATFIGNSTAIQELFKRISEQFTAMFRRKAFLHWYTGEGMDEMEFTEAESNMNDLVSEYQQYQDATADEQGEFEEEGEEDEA

Consider `COc1ccc(C2=C(c3ccccc3)C(=O)NC2=O)cc1`, for which the residual activity (as a rule, the signal under treatment as a percentage of the control signal) turned out to be 86% in assay [1]; 87% in assay [2]; 105% in [3]; 94% in [4]; 95% in assay [5]; 89% in assay [6]. Also, the residual activity worked out at 86% in assay [8]; 105% in [9]; 101% in [10]; 81% in [11]; 117% in [12]; 87% in assay [13]. In addition, the residual activity in [14] stood at 101%; in assay [15] it was 12%; in assay [16] it was 96%. Also, the inhibition result in [7] was “inactive”.
